In ChEMBL document CHEMBL1154186, “Synthesis, kinase inhibitory potencies, and in vitro antiproliferative evaluation of new Pim kinase inhibitors” (J Med Chem, 2009) one finds Activity and IC50 data, which are given here for 15 compounds.

Test [1] deals with Serine/threonine-protein kinase pim-1 (Homo sapiens) (UniProt P11309). In words: Inhibition of Pim-1 assessed as residual enzyme activity at 1 uM relative to untreated control.
Test [2] addresses Serine/threonine-protein kinase pim-2 (Homo sapiens) (UniProt Q9P1W9). In words: Inhibition of Pim-2 assessed as residual enzyme activity at 1 uM relative to untreated control.
Test [3] has as its target Serine/threonine-protein kinase pim-3 (Homo sapiens) (UniProt Q86V86). In words: Inhibition of Pim-3 assessed as residual enzyme activity at 1 uM relative to untreated control.
Test [4] has as its target Serine/threonine-protein kinase pim-1 (Homo sapiens) (UniProt P11309). Nature of the test: Inhibition of Pim-1 assessed as residual enzyme activity at 10 uM relative to untreated control.
Test [5] deals with Serine/threonine-protein kinase pim-2 (Homo sapiens) (UniProt Q9P1W9). Nature of the test: Inhibition of Pim-2 assessed as residual enzyme activity at 10 uM relative to untreated control.
Test [6] deals with Serine/threonine-protein kinase pim-3 (Homo sapiens) (UniProt Q86V86). In words: Inhibition of Pim-3 assessed as residual enzyme activity at 10 uM relative to untreated control.
Another test concerns PC-3. In words: Antiproliferative activity against human PC3 cells after 48 hrs by resazurin dye reduction assay. The following applies: PC-3, 48 h. It is filed as functional, cell-based. Put shortly: (§1)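 Cells (human fibroblast primary culture, or PC3, DU145 or PA1 cancer lines) were kept as monolayers in Glutamax MEM with Earle's salts, 10% FCS, pyruvate, nonessential amino acids and gentamicin, at 37 °C in 5% CO2. 5×10^3 cells/well adhered for 16 h, then had 48 h continuous drug exposure (20 mM DMSO stock). Resazurin 25 µg/mL for 1 h; fluorescence ex 530/em 590 nm. IC50 from blank-corrected concentration–survival curves versus control wells.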
(In general: Resazurin is reduced to fluorescent resorufin, in cell work by metabolically active cells.)

A further test relates to DU-145. In words: Antiproliferative activity against human DU145 cells after 48 hrs by resazurin dye reduction assay. Format: functional, cell-based. The following applies: DU-145, 48 h. Put shortly:
as §1

A further test concerns PA-1. In words: Antiproliferative activity against human PA1 cells after 48 hrs by resazurin dye reduction assay. It is filed as functional, cell-based. The following applies: PA-1, 48 h. Put shortly:
as §1

A short description of test [7]: Antiproliferative activity against human fibroblasts after 48 hrs by resazurin dye reduction assay. It is filed as cell-based. The following applies: Fibroblast. Put shortly:
as §1

Chain of Serine/threonine-protein kinase pim-2 (Homo sapiens) (Q9P1W9 whole entry, looked up): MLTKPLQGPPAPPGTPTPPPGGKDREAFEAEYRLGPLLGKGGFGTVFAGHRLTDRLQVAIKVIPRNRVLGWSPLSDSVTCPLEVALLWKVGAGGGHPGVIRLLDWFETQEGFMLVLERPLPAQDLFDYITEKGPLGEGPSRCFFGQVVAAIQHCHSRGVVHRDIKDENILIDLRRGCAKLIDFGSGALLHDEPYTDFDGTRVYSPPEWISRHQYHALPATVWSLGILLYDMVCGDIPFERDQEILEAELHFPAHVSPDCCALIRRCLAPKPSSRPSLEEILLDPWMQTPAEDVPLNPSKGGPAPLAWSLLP
Chain of Serine/threonine-protein kinase pim-1 (Homo sapiens) (P11309 whole entry, looked up): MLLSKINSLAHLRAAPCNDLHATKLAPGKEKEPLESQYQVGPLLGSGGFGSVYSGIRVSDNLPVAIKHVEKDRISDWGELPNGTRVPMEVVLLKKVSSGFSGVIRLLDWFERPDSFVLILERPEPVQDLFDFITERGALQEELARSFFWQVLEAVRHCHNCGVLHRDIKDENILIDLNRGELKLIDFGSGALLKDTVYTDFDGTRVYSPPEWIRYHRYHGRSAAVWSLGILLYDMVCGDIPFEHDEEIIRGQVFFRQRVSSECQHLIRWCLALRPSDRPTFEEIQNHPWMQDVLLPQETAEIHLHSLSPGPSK

`OCc1c[nH]c2c1ccc1c3ccccc3[nH]c12`: the Activity in test [1] was determined as 72%; in test [2], 46%; in test [3], 68%; in [4] it was 28%; in test [5], 47%; in [6], 18%.

In the case of `COc1cccc(-c2ccc3[nH]c4c(ccc5c(C=O)c[nH]c54)c3c2)c1`, the Activity turned out to be 64% in test [1]; 65% in test [2]; 46% in test [3]; 17% in [4]; 31% in test [5]; 12% in [6].

For `O=Cc1c[nH]c2c1ccc1c3cc(-c4ccc(C(F)(F)F)cc4)ccc3[nH]c12`, the Activity in test [1] was found to be 79%; in [2] it was 49%; in test [3], 70%; in test [4], 28%; in [5] it was 52%; in test [6], 23%.

On to `CCN(CC)C(=O)/C(=N\O)c1c[nH]c2c1ccc1c3ccccc3[nH]c12`, for which the Activity in [1] is 80%; in test [2], 62%; in [3] it was 74%; in [4] it was 41%; in [5] it was 27%; in test [6], 21%.

Consider `O=Cc1c[nH]c2c1ccc1c3cc(-c4ccc(F)cc4)ccc3[nH]c12`, for which the Activity turned out to be 65% in test [1]; 72% in test [2]; 54% in test [3]; 15% in test [4]; 55% in test [5]; 15% in test [6].

In the case of `O=C(c1c[nH]c2c1ccc1c3ccccc3[nH]c12)C(F)(F)F`, the Activity in test [1] worked out at 61%; in test [2], 54%; in test [3], 20%; in [4], 20%; in test [5] it was 30%; in test [6], 7%.

With `O=Cc1c[nH]c2c1ccc1c3cc(-c4ccc(OC(F)(F)F)cc4)ccc3[nH]c12`, the Activity in [1] came to 68%; in test [2], 73%; in test [3], 77%; in test [4], 29%; in test [5], 70%; in test [6], 31%.

On to `NC(=O)c1c[nH]c2c1ccc1c3ccccc3[nH]c12`, for which the Activity in test [4] was 9%; in [5] it was 27%; in [6] it was 9%.

Regarding `O=Cc1c[nH]c2c1ccc1c3cc(-c4ccccc4)ccc3[nH]c12`, the Activity in test [1] is 60%; in test [2], 68%; in test [3] it was 54%; in test [4], 16%; in test [5], 53%; in test [6] it was 15%.

Consider `O=Cc1c[nH]c2c1ccc1c3cc(Br)ccc3[nH]c12`, for which the Activity in [1] is 31%; in test [2], 82%; in test [3], 11%; in test [4], 6%; in test [5], 53%; in test [6], 6%. The IC50 was found to be 5.9 µM with PC-3, 12.2 µM with DU-145, 2.8 µM with PA-1 and 11 µM in test [7].

Turning to `O=S(=O)(c1ccccc1)n1ccc2ccc3c4ccccc4[nH]c3c21`, the Activity was determined as 83% in test [1]; 65% in [2]; 102% in test [3]; 61% in [4]; 62% in test [5]; 64% in test [6].

With `Brc1ccc2[nH]c3c(ccc4cc[nH]c43)c2c1`, the Activity worked out at 69% in test [1]; 67% in [2]; 55% in [3]; 12% in [4]; 46% in [5]; 8% in test [6].

In the case of `OCCc1c[nH]c2c1ccc1c3ccccc3[nH]c12`, the Activity is 90% in test [1]; 69% in test [2]; 72% in [3]; 35% in test [4]; 50% in [5]; 21% in test [6].

For the compound `O=Cc1c[nH]c2c1ccc1c3cc(-c4ccc(-c5ccccc5)cc4)ccc3[nH]c12`, the Activity in [1] was 69%; in test [2], 67%; in test [3], 77%; in test [4] it was 39%; in [5], 70%; in test [6] it was 48%.

`O=Cc1c[nH]c2c1ccc1c3cc(-c4ccc(F)cc4F)ccc3[nH]c12`: the Activity in test [1] was 39%; in test [2] it was 59%; in [3] it was 26%; in test [4], 6%; in test [5] it was 32%; in [6] it was 6%.

By IC50 is commonly meant the concentration that inhibits the measured activity by half. A high value points to lower potency.
